Experiment [1] can be described thus: inhibitors of TNFa-induced NFkB p65 translocation, primary screen, imaging, HUVEC, MLSMR starter and 10KST1 sets (AID 438;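 active means inhibition above 20% together with a positive visual image hit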;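 further: compound added about 3h40 before a 20 min TNFalpha stimulation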;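 on inhibition: signal is the nuclear over cytoplasmic p65 intensity ratio per well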). The settings on record: HUVEC TNFa-induced p65 nuclear translocation; cell count: measured here: nuclei count (cytotoxicity indicator), at 2.08 µM; inhibition: at 2 µM, stronger effect = higher value, 0% TNFa-plus-vehicle, 100% no-TNFa wells.
Experiment [2] in a line: endothelial E-selectin expression blockers – imaging, HUVEC, immunofluorescence, MLSMR starter and 10KST1 sets, primary screen (AID 487;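 active means visually confirmed hit in the image check and inhibition above 20%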;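 on inhibition: signal is fraction of cell area covered by stained E-selectin grains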;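 on nuclei count: 100% = median nuclei count of all wells on the same plate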). The following applies: HUVEC TNFalpha-induced E-selectin immunofluorescence imaging, at 2 µM; inhibition: stronger effect = higher value; nuclei count: measured here: cell number, toxicity.
A short description of experiment [3]: Primary imaging screen for DUSP6 inhibitors that restore phospho-Erk in transfected HeLa cells, chemical complementation (AID 609;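 active means compounds giving at least 50% inhibition in the cell-based MKP-3 phosphatase rescue imaging test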;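 on inhibition: phospho-Erk level distribution per well compared with pooled transfected vehicle control wells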). The following applies: HeLa MKP-3 transfected, phospho-Erk imaging KS statistic, at 10 µM, cells stimulated with TPA for 15 min.
Experiment [4] has as its target Dual specificity protein phosphatase 6 (Homo sapiens) (UniProt Q16828). Described as above. The following applies: HeLa MKP-3 transfected, phospho-Erk imaging KS statistic; at 10 µM; stronger effect = higher value; cells stimulated with TPA for 15 min.
The target in experiment [5] is Voltage-gated potassium channel subunit beta-2 (Rattus norvegicus) (UniProt P62483). As to the kind of experiment: inhibitors of rat Kvbeta2 reductase activity – biochemical, NADPH fluorescence, primary screen (AID 622;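 active means fluorescence slope higher than the sample average by over 3 SD, cut at about -0.22 in these data, passing the limit was not always enough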;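 further: slope of raw intensity against log time taken from 70 to 1610 s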). The settings on record: recombinant KvBeta, 4-cyanobenzaldehyde reduction, at 10 µM, stronger effect = higher value.
Chain of Voltage-gated potassium channel subunit beta-2 (Rattus norvegicus) (P62483 whole entry, looked up): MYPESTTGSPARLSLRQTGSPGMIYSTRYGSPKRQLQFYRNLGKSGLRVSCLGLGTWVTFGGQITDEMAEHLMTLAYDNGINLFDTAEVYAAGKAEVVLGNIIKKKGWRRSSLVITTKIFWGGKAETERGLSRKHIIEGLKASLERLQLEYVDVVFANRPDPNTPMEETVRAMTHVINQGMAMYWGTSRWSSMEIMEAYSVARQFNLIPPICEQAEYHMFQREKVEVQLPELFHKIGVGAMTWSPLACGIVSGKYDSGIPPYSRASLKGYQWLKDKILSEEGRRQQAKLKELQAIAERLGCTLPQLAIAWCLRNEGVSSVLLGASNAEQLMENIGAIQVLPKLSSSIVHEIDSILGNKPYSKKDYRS
Experiment [6] shares this target. The experiment in a line: enhancers of rat Kvbeta2 NADPH turnover – biochemical, NADPH fluorescence, primary screen (AID 623;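 active means NADPH fluorescence slope more negative than the mean of all samples by about 3 SD, 99.7% confidence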;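 further: fluorescence intensity change per second fitted from 20 to 320 s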). The following applies: Recombinant KvBeta, NADPH fluorescence decrease slope, 10 min; at 10 µM; stronger effect = lower value.
The target of experiment [7] is Alpha-2C adrenergic receptor (Homo sapiens) (UniProt P18825). As to the kind of experiment: compounds altering alpha2C-coupled GIRK flux – cell-based, HEK293 alpha2C/GIRK1/2, thallium flux, primary screen (AID 624).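 Further: slope of fluorescence ratio to pre-addition baseline per second over 15 to 24 s.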 The settings on record: thallium flux BTC fluorescence, at 10 µM, actives lie on both sides.
Chain of Alpha-2C adrenergic receptor (Homo sapiens) (P18825 whole entry, looked up): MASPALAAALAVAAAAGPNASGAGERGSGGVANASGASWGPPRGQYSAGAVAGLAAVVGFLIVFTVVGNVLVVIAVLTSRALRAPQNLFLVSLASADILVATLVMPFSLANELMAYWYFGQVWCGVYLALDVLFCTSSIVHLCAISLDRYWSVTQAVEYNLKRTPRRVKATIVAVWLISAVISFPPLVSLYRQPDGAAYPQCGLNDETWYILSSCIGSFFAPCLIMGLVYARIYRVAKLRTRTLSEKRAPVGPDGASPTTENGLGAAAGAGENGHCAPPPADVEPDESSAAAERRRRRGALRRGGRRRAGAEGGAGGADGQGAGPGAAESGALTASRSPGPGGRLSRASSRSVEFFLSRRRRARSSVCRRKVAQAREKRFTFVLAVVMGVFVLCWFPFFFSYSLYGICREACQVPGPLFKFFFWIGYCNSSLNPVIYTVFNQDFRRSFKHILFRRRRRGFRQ
Experiment [8] can be described thus: inhibitors of larval lipid processing in zebrafish, primary screen, whole organism, PED6 fluorescence, gall bladder and intestine (AID 686;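 active means a full or partial loss of lipid-probe fluorescence in the fish gall bladder, intestine or both, judged by eye; inactive means no fluorescence loss, or compound toxic to the fish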;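 further: signal comes from phospholipase A2 cleavage of quenched PED6 carried via bile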). The settings on record: Zebrafish larvae PED6 lipid processing, fluorescence scoring; screened at 20 µM (by protocol). Put shortly: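 Doses: 20 µM single dose. Test system: live zebrafish larvae aged 5-7 days, whole organism. Quantity: five larvae per well. Measured by: By-eye fluorescence microscopy. Reagent: ingested quenched lipid PED6 at 100 nM. Read-out: visual per-well fluorescence inhibition score. Times: overnight exposure of larvae to compound plus PED6.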

The nature of experiment [9]: loss of swimming-algae plug formation – whole organism, Chlamydomonas reinhardtii, WT vs cilia-less mutant, absorbance, 96-well, primary screen (AID 463189;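 active means inhibition at or above 50% relative to wild type and mutant plate controls; inactive means inhibition below 50%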;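 further: 0% = wild type cc124 cells in DMSO and 100% = ciliumless bld1 mutant cells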). The settings on record: Chlamydomonas reinhardtii gravitaxis, OD600 absorbance, 2 days; at 10 µM; stronger effect = higher value.
The mark [10] stands for this setting: measured here: cell density z-score.
[11] abbreviates: measured here: nuclear c-Myc green intensity z-score.
Where [12] appears, read: measured here: nuclear pErk red intensity z-score, stronger effect = higher value.

Active and inactive are the calls of the source.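 How the source made its calls, unless noted: active means fluorescence slope after compound addition differing from the mean of all screened samples at 99.7% confidence, in either direction; inactive means the rest.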

Chain of Dual specificity protein phosphatase 6 (Homo sapiens) (Q16828 whole entry, looked up): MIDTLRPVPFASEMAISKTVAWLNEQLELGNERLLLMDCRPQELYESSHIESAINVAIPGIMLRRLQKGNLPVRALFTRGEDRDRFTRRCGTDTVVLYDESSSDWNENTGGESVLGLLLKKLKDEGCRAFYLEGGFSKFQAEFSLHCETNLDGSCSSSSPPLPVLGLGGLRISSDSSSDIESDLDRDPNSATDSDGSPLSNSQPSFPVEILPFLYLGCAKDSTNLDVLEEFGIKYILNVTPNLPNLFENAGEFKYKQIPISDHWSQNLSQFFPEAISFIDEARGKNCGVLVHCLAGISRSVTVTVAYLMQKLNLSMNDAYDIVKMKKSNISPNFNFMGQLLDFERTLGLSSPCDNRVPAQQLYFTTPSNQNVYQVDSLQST

Take `Cn1nccc1C(=O)Nc1ccccc1C(=O)O`: the cell count in experiment [1] turned out to be 640. For the same molecule, the inhibition was -1.2% (inactive) in experiment [1], 16% (inactive) in [2], 11.4% (inactive) in experiment [4] and 15.5% (inactive) in [9]. Besides, the nuclei count in experiment [2] is 170%. For the same molecule, the z-score in [3] (setting [10]) was 1.93; in experiment [3] (setting [11]), -0.909; in experiment [3] (setting [12]), -0.448. Also, the fluorescence slope in [5] was -0.449 (inactive). For the same molecule, the NADPH fluorescence slope in experiment [6] is -0.000369 (inactive). For the same molecule, the slope in [7] was 0.00518 (inactive). For the same molecule, in [8], the call was inactive.
For the molecule `CC(=O)C1(C)OC(N)=C(C#N)C(c2ccccc2)C1(C#N)C#N` (centres undefined), in experiment [1], the cell count worked out at 511. Also, the inhibition in experiment [1] was -7.2% (inactive); in [2], -76.9% (inactive); in [4], -2.91% (inactive); in [9], 23.7% (inactive). Moreover, the nuclei count in [2] was 155%. Besides, the figures for the z-score in experiment [3] (setting [10]), in [3] (setting [11]) and in experiment [3] (setting [12]) were 0.834, -0.296 and -1.55, respectively. In [5], the fluorescence slope was -0.377 (inactive). The NADPH fluorescence slope in [6] was 2.9e-06 (inactive). The slope in experiment [7] is 0.00393 (inactive). Also, the result in [8] was inactive.
On to `CCOc1ccc(Cn2c(O)cc(=O)[nH]c2=O)cc1`, for which the cell count in [1] turned out to be 530. Also, the inhibition in experiment [1] was 1.9% (inactive); in [2], -97.4% (inactive); in experiment [4] it was 14% (inactive); in [9], -15% (inactive). This molecule registered a nuclei count in experiment [2] of 190%. Moreover, the z-score was 0.509 in experiment [3] (setting [10]), 0.944 in experiment [3] (setting [11]) and -0.603 in experiment [3] (setting [12]). Moreover, the fluorescence slope in experiment [5] is -0.322 (inactive). Further, in [6], the NADPH fluorescence slope is 9.9e-06 (inactive). Moreover, the slope in experiment [7] was 0.00555 (inactive). In addition, the result in experiment [8] was inactive.
In the case of `C/C(=N\O)C1(C)N(O)C(C)(C)C(c2ccco2)=[N+]1[O-]` (centres undefined), the cell count in experiment [1] was 428. Besides, the inhibition is -2.8% (inactive) in experiment [1], -112% (inactive) in [2], 13.2% (inactive) in experiment [4] and 14.5% (inactive) in [9]. Also, in experiment [2], the nuclei count was found to be 131%. Further, the z-score in experiment [3] (setting [10]) is 0.73; in experiment [3] (setting [11]), -1.17; in experiment [3] (setting [12]), -0.0605. Also, the fluorescence slope in [5] is -0.486 (inactive). Further, in [6], the NADPH fluorescence slope is -3.2e-05 (inactive). Besides, the slope in experiment [7] is 0.00518 (inactive). Moreover, the molecule was classed as inactive in experiment [8].
For the molecule `COC(=O)CN1C2(C#N)CCCCC2CC2CCCCC21C#N` (centres undefined), the cell count in experiment [1] is 420. The inhibition is -8.8% (inactive) in experiment [1], -128% (inactive) in experiment [2], 3.66% (inactive) in experiment [4] and 45.5% (inactive) in [9]. The nuclei count in experiment [2] came out at 153%. In addition, the z-score in [3] (setting [10]) was -0.336; in [3] (setting [11]), -0.947; in experiment [3] (setting [12]), -0.0966. Further, the fluorescence slope in experiment [5] was -0.504 (inactive). The NADPH fluorescence slope in [6] was -9.5e-05 (inactive). Also, in [7], the slope was 0.00451 (inactive). In addition, the outcome in experiment [8] was inactive.
In the case of `CCc1c(C)c(C#N)c2nc3ccccc3n2c1-n1nc(C)cc1C`, the cell count in experiment [1] was found to be 609. Also, the inhibition in experiment [1] is -2.3% (inactive); in experiment [2] it was -51.2% (inactive); in [4] it was 7.93% (inactive); in [9], -13.6% (inactive). Besides, the nuclei count in experiment [2] was found to be 140%. Also, the z-score in experiment [3] (setting [10]) was -0.4; in [3] (setting [11]), 1.4; in experiment [3] (setting [12]) it was -0.335. For the same molecule, the fluorescence slope in experiment [5] was -0.352 (inactive). In experiment [6], the NADPH fluorescence slope was -7.9e-05 (inactive). Moreover, the slope in [7] was 0.00552 (inactive). The outcome in experiment [8] was inactive.
In the case of `C1CCCN(CCCCN2CCCCCC2)CC1`, in experiment [1], the cell count is 575. In addition, the inhibition was -1.5% (inactive) in [1], -211% (inactive) in experiment [2], -5.89% (inactive) in experiment [4] and -11.5% (inactive) in experiment [9]. This molecule also showed a nuclei count in [2] of 129%. Further, the figures for the z-score in experiment [3] (setting [10]), in [3] (setting [11]) and in experiment [3] (setting [12]) were -2.5, 1.44 and -0.0614, respectively. In addition, the fluorescence slope in experiment [5] was -0.456 (inactive). Also, the NADPH fluorescence slope in experiment [6] is -0.000347 (inactive). The slope in experiment [7] is 0.00726 (inactive). Moreover, the result in [8] was inactive.
For the molecule `COC(=O)c1ccccc1NC=C1C(=O)OC2(CCCCC2)OC1=O`, the cell count in [1] was found to be 343. Besides, the inhibition in [1] was -9% (inactive); in experiment [2] it was 27.4% (inactive); in experiment [4], 1.42% (inactive); in experiment [9] it was 46.5% (inactive). The nuclei count in [2] was 86.4%. Further, the z-score in experiment [3] (setting [10]) was -1.26; in experiment [3] (setting [11]), -1.2; in [3] (setting [12]), -0.313. The fluorescence slope in experiment [5] is -0.443 (inactive). In addition, the NADPH fluorescence slope in experiment [6] is -1.9e-05 (inactive). Further, in experiment [7], the slope was 0.00691 (inactive). In [8], the outcome was inactive.
As for `CCOC(=O)CC1=C(C(=O)OCC)C(c2cc(OC)c(OC)cc2OC)C(C#N)=C(N)O1` (centres undefined), in experiment [1], the cell count was 433. Besides, the inhibition is -10% (inactive) in experiment [1], -66.1% (inactive) in [2], -8.27% (inactive) in [4] and 15.6% (inactive) in experiment [9]. Also, in [2], the nuclei count came out at 106%. Moreover, the z-score in experiment [3] (setting [10]) was 1.93; in experiment [3] (setting [11]), -1.51; in experiment [3] (setting [12]), -0.137. In experiment [5], the fluorescence slope was -0.345 (inactive). In [6], the NADPH fluorescence slope is 6.8e-06 (inactive). In [7], the slope is 0.00515 (inactive). In addition, in [8], the call was inactive.
In the case of `c1coc(CNc2ncnc3ccccc23)c1`, the cell count in [1] worked out at 553. In addition, the inhibition in experiment [1] was -2.6% (inactive); in [2], 2.7% (inactive); in experiment [4], 14% (inactive); in [9], 12.9% (inactive). Besides, the nuclei count in experiment [2] was found to be 155%. Also, the values for the z-score in [3] (setting [10]), in experiment [3] (setting [11]) and in experiment [3] (setting [12]) were 0.847, -1.11 and 1.51, respectively. Besides, in [5], the fluorescence slope is -0.479 (inactive). In addition, the NADPH fluorescence slope in [6] was -0.000192 (inactive). For the same molecule, in experiment [7], the slope is 0.00559 (inactive). The outcome in experiment [8] is “inactive; toxic”.
Take `c1ccc(C2Nc3ccccc3-c3nc4ccccc4n32)nc1` (centres undefined): the cell count in [1] was found to be 467. In addition, the inhibition is 5.5% (inactive) in experiment [1], -27.5% (inactive) in experiment [2], 12.3% (inactive) in experiment [4] and -35.3% (inactive) in experiment [9]. The molecule further showed a nuclei count in experiment [2] of 101%. In addition, the z-score was -0.673 in experiment [3] (setting [10]), 0.738 in experiment [3] (setting [11]) and -0.0231 in experiment [3] (setting [12]). Also, in experiment [5], the fluorescence slope was -0.495 (inactive). Further, the NADPH fluorescence slope in [6] was -1.1e-05 (inactive). The slope in experiment [7] was 0.00682 (inactive). In addition, the call in experiment [8] was inactive.
Consider `CCOC(=O)c1c(C)n(C)c2ccc(OC)c(NC(=O)c3cccs3)c12`, for which, in experiment [1], the cell count amounted to 361. For the same molecule, the inhibition is -4.3% (inactive) in [1], -0.3% (inactive) in experiment [2], -4.59% (inactive) in [4] and -6.67% (inactive) in experiment [9]. In experiment [2], this molecule registered a nuclei count of 151%. Also, the z-score in experiment [3] (setting [10]) is -1.28; in experiment [3] (setting [11]) it was 0.0285; in experiment [3] (setting [12]) it was 0.397. Besides, in [5], the fluorescence slope was -0.424 (inactive). In experiment [6], the NADPH fluorescence slope is -0.00012 (inactive). In addition, the slope in experiment [7] is 0.00568 (inactive). Further, the call in experiment [8] was inactive.
As to `COC(=O)/C(=C1/Oc2cc(C)oc(=O)c2S1)C(F)(F)F`, the cell count in [1] turned out to be 330. In addition, the inhibition in experiment [1] was -2.4% (inactive); in experiment [2] it was -59.5% (inactive); in experiment [4], 28% (inactive); in experiment [9] it was 5.01% (inactive). Moreover, in experiment [2], the nuclei count is 177%. Further, the z-score turned out to be 1.64 in experiment [3] (setting [10]), 0.462 in [3] (setting [11]) and 0.469 in [3] (setting [12]). In experiment [5], the fluorescence slope is -0.427 (inactive). Also, the NADPH fluorescence slope in experiment [6] is -0.000106 (inactive). The slope in experiment [7] is 0.0045 (inactive). For the same molecule, the result in experiment [8] was inactive.

One may read the inhibition as the drop in the measured response relative to a control, in per cent.

The values above are taken from PubChem BioAssay.
